From ChEMBL document CHEMBL1122272, “2-haloethylating agents for cancer chemotherapy. 2-haloethyl sulfonates” (1983)
Values joined by “and” are separate entries in the source; they are usually repeats but may differ in a detail not shown here. Identical values can stand only once.

Legend:
[1] = tested on: P388; test: T/C ratio against P388 leukemia in mice at a dose(mg/kg, schedule (q.d.).; assay type: functional, organism-based; conditions: Mus musculus
Outline: (§1)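 Mice inoculated ip with 10⁶ P388 leukemia cells on day 0. Dosed once on day 1, or q.d. days 1-9 or 1-5. Solutions or suspensions given within about 5 min of preparation, or within 15 min where marked. Value is median/mean survival time, treated vs control, as T/C %. Dose counted toxic if day-5 mortality >3 of 6, T/C <85%, or weight-change difference beyond -4 g.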

[2] = tested on: P388; test: (§2) T/C ratio against P388 leukemia in mice at a dose(mg/kg, schedule (q.d.)); assay type: functional, Mus musculus; outline: as §1
[3] = tested on: P388; test: Weight change in mice against P388 leukemia; assay type: functional, Mus musculus
Outline: (§3)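 P388 leukemia mice given 10⁶ cells ip on day 0 and then treated on a single day-1 or q.d. 1-9 or 1-5 schedule. Solutions or suspensions given within about 5 or 15 min of preparation. Value is average weight change on day 5 of treated mice minus that of control mice, in g.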

[4] = tested on: P388; test: T/C ratio against P388 leukemia in mice at a dose(mg/kg, schedule); assay type: functional, Mus musculus; outline: as §1
[5] = tested on: P388; test: as §2; assay type: functional, Mus musculus; outline: as §1; remark: listed apart in the source
[6] = tested on: P388; test: T/C ratio against P388 leukemia in mice dose(mg/kg, schedule (q.d.)); assay type: functional, Mus musculus; outline: as §1
[7] = tested on: P388; test: weight change difference (T-C) in mice against P388 leukemia at a dose(mg/kg, schedule); assay type: functional, Mus musculus; outline: as §3
[8] = tested on: P388; test: as §2; assay type: functional, Mus musculus; outline: as §1; remark: listed apart in the source
[9] = tested on: P388; test: as §2; assay type: functional, Mus musculus; outline: as §1; remark: listed apart in the source

SMILES | T/C [1] | T/C [2] | Weight change difference [3] | other results
O=[N+]([O-])c1ccc(CS(=O)(=O)OCCCl)cc1 | Toxic | – | – | –
O=[N+]([O-])c1ccc(/C=C/S(=O)(=O)OCCCl)cc1 | Toxic | 100% and 104% | – | –
O=C(CCl)NCCCl | Toxic | 100% and 97% | – | –
N#CCS(=O)(=O)OCCCl | – | 151% and 144% and 126% | -1.5 g and -2.1 g and -1.1 g | –
O=S(=O)(OCCCl)c1c(F)c(F)c(F)c(F)c1F | Toxic | 110% and 100% | – | –
C=CS(=O)(=O)OCCCl | Toxic | 125% and 111% | – | –
O=S(=O)(OCCCl)c1cc(Cl)c(Cl)cc1Cl | – | 90% and 114% and 105% | – | –
CCOS(=O)(=O)CCl | – | 107% and 100% and 60% | – | –
CS(=O)(=O)OCCCl | Toxic | 134% and 133% | -1.6 g and -0.8 g | T/C [4]: 110%; T/C [5]: 102%; T/C [6]: 108%; Weight change difference [7]: -1.2 g and -2.2 g and -0.9 g
O=S(=O)(OCCCl)c1ccc(F)cc1 | – | 100% and 101% | – | –
C=C(Br)S(=O)(=O)OCCCl | Toxic | 100% and 104% | -2.8 g and -1.4 g | –
O=S(=O)(CCl)NCCCl | – | 106% | – | –
O=S(=O)(/C=C/c1ccccc1)OCCCl | – | 107% | -0.1 g | –
COc1ccc(S(=O)(=O)OCCCl)cc1 | – | 100% | 0 g | –
O=S(=O)(OCCCl)c1c(Cl)c(Cl)c(Cl)c(Cl)c1Cl | Toxic | 96% and 92% | -3.2 g and -4.3 g and -1.6 g | T/C [8]: 92%
CCS(=O)(=O)OCCCl | – | 116% and 104% | – | –
Cc1cc(C)c(S(=O)(=O)OCCCl)c(C)c1 | Toxic | 95% and 106% | – | –
CS(=O)(=O)OCCBr | Toxic | 116% and 114% | – | –
CCS(=O)(=O)OCCF | Toxic | 106% and 111% | -0.7 g and -0.6 g | –
O=S(=O)(CCl)OCCF | Toxic | 117% and 102% | -2.1 g and -0.8 g | –
O=S(=O)(CBr)OCCCl | – | 165% and 200% and 159% and 128% and 120% | – | Weight change difference [7]: -0.2 g
O=S(=O)(OCCF)c1cc(Cl)c(Cl)cc1Cl | Toxic | 113% and 98% | – | –
O=S(=O)(CI)OCCCl | Toxic | 93% | -0.1 g | T/C [9]: 110%
O=S(=O)(CCl)OCCCl | Toxic | 214% and 201% and 175% and 131% and 120% | – | –
Cc1c(C)c(C)c(S(=O)(=O)OCCCl)c(C)c1C | – | 95% | -0.2 g | –
CS(=O)(=O)OCCF | Toxic | 89% and 103% and 111% and 100% | – | –
